LEDGF integ inh: blocks HIV-1 LEDGF/p75-dependent DNA integration; AID 743269; 370,000 tested, 0.64% active; TR-FRET IN-LEDGF/p75 DNA integration, Eu/Cy5; inhibition, % at 3.7 µM;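 active = inhibition above the screen-wide mean plus 3 SD, cut at about 13% in these data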;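 note: signal is the Cy5 over europium emission ratio at 671 and 618 nm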
MBD2 inh: inhibitors of human MBD2 binding to methylated oligonucleotide; TR-FRET; Q9UBB5; inhibition, % at 4.4 µM; 370,000 tested, 0.31% active; in the data active = inhibition above about 13%
UHRF1 binding: human UHRF1 methylated DNA binding inhibitors | UHRF1 binding to methylated oligo, TR-FRET | inhibition, % at 4.4 µM | AID 687016 | Q96T88 | 370,000 tested, 0.75% active; in the data active = inhibition above about 21%;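 note: UHRF1 SRA domain binding a hemimethylated CpG hairpin DNA probe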
ABHD5-PLIN5 inh: inhibitors of human ABHD5-perilipin-5 interaction | 360,000 tested, 0.78% active | Q00G26+Q8WTS1 | inhibition, % at 4 µM | Split G. princeps luciferase complementation, luminescence, 4 h;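 active = inhibition above the mean inhibition across every tested compound plus 3 SD, cut at about 22% in these data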
Target sequence (Q00G26 whole entry, looked up): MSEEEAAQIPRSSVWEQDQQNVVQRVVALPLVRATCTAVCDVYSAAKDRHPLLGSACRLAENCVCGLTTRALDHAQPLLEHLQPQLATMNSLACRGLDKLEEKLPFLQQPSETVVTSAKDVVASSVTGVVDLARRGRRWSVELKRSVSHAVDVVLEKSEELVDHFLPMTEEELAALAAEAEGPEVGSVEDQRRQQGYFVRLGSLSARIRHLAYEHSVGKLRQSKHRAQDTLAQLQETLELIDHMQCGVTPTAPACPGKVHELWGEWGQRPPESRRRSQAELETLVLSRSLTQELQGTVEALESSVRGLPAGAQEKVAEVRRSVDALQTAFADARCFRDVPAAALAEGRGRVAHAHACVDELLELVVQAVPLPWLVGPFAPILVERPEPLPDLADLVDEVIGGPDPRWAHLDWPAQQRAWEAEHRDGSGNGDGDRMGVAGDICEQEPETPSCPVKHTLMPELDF
Target sequence (Q8WTS1 whole entry, looked up): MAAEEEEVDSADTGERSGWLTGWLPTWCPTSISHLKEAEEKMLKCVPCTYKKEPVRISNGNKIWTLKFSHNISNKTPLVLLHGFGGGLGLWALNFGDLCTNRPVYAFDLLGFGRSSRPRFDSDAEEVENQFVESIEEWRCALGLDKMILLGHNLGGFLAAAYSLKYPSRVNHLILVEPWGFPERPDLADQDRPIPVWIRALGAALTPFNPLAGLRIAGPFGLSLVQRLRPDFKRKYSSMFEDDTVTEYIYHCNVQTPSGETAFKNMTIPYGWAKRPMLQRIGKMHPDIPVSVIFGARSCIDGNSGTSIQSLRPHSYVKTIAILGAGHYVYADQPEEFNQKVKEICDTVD
RBBP9 inhibitor: blocks human serine hydrolase RBBP9; O75884; recombinant RBBP9, FP-Rh probe fluorescence polarization; inhibition, % at 7.94 µM; 220,000 tested, 0.2% active; AID 1515;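 active = inhibition above the campaign mean of all tested compounds plus 3 SD, cut at about 14% in these data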
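System: RBBP9 protein / Buffer or medium: Tris/NaCl buffer pH 8.0 with 0.1% Pluronic / Probe or stimulus: Serine-hydrolase probe FP-Rh, 375 nM pre-mixing / Dosing: 7.94 µM single dose, 0.794% DMSO / Times: enzyme-compound preincubation 30 min, then probe labeling 45 min, 25 °C / Technique: fluorescence polarization (mP), excitation 525 nm, emission 598 nm / Replication: singlicate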
PRMT1 FP inh: inhibitors of human PRMT1 | Q99873 | recombinant PRMT1, activity-based probe fluorescence polarization | 370,000 tested, 1.3% active | inhibition, % at 2.79 µM;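 active = inhibition above about 21% made by adding two undisclosed values, limit read from the data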
UHRF1 ctr MBD2: inhibits human UHRF1 binding to methylated oligonucleotide, MBD2 counter-screen; shares compounds with MBD2 inh; TR-FRET; inhibition, % at 4.4 µM; 1,000 tested, 25% active; in the data active = inhibition above about 21%;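 note: UHRF1 SRA domain binding a labeled hemimethylated CpG hairpin DNA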
MBD2 confirm: MBD2-DBD methyl-DNA binding inhibition, TR-FRET confirmation; 1,000 tested, 26% active; TR-FRET MBD2-DBD binding to methylated oligonucleotide; shares compounds with MBD2 inh; inhibition, % at 4.4 µM
IN multimer act: activates HIV-1 integrase multimerization in LEDGF counter-screen. shares compounds with LEDGF integ inh. TR-FRET HIV-1 integrase multimerization, biochemical. activation, % at 7.7 µM. 2,000 tested, 17% active. AID 1053131; in the data active = activation above about 8.9%
TRFRET interf: counter-screen for LEDGF/p75 integration inhibitors: TR-FRET optical interference; 2,000 tested, under 10 active; TR-FRET optical interference counterscreen, HIV-1 IN multimerization; AID 1053135; shares compounds with LEDGF integ inh; inhibition, % at 7.7 µM;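 active = inhibition above the mean over all tested compounds plus 3 SD, which no compound reached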
IN-LEDGF confirm: confirmation of HIV-1 LEDGF/p75-dependent integration inhibitors; inhibition, % at 3.7 µM; TR-FRET LEDGF/p75-dependent HIV-1 integration, biochemical; shares compounds with LEDGF integ inh; 2,000 tested, 36% active; AID 1053136
Each line names hits and unclear results; the compound was inactive in the other large screens (follow-up assays come after a bar, where shown). Only some compounds are listed: those with a hit (about 3.1% of all), similar ones and a draw of the others. Cut-off read from the data, not from the text of the source, unless noted: active = inhibition above about 14%; inactive = the rest.

CCOc1ccc(CCNC(=O)c2ccc(Oc3ccccc3)cc2)cc1OCC	none (no result: ABHD5-PLIN5 inh, RBBP9 inhibitor)
O=C(NC(=S)Nc1ccc(Br)cn1)c1cccs1	LEDGF integ inh 19.0, MBD2 inh 14.0, UHRF1 binding 36.7 | UHRF1 ctr MBD2 inactive | MBD2 confirm inactive | IN multimer act inactive | TRFRET interf inactive | IN-LEDGF confirm inactive
COc1ccc(-c2cc(=O)[nH][nH]2)cc1OC	LEDGF integ inh 41.6, MBD2 inh 15.9 | UHRF1 ctr MBD2 inactive | MBD2 confirm inactive | IN multimer act inactive | TRFRET interf inactive | IN-LEDGF confirm inactive
O=C(O)c1cc(-c2ccco2)nn1-c1ccc(Cl)cc1	none
O=C(N/C=C/c1ccco1)OCc1ccccc1	LEDGF integ inh 36.0, MBD2 inh 15.3, UHRF1 binding 23.6 | UHRF1 ctr MBD2 26.0 | MBD2 confirm 26.6 | IN multimer act 31.1 | TRFRET interf inactive | IN-LEDGF confirm 36.4
O=C(N/N=C/c1ccc(F)cc1)c1cc(-c2ccco2)nc2ccccc12	LEDGF integ inh 14.8, MBD2 inh 18.6, UHRF1 binding 28.1 | UHRF1 ctr MBD2 52.2 | MBD2 confirm 36.2 | IN multimer act 23.5 | TRFRET interf inactive | IN-LEDGF confirm 48.3
Cc1onc(-c2ccccc2Cl)c1C(=O)NCc1ccco1	LEDGF integ inh 44.0, MBD2 inh 25.8, UHRF1 binding 41.3 | UHRF1 ctr MBD2 inactive | MBD2 confirm 14.0 | IN multimer act 10.0 | TRFRET interf inactive | IN-LEDGF confirm 30.5
COc1cc(NC(C)=O)c2ncccc2c1NC(C)=O	none
CCOC(=O)C1=NOC(C(=O)NCc2ccccc2)(C(=O)c2ccc(OC)cc2)C1 (stereo not drawn)	none (no result: ABHD5-PLIN5 inh, RBBP9 inhibitor)
CCc1nc(C)cn1S(=O)(=O)c1ccc([N+](=O)[O-])cc1	none
O=C(O)Cc1c[nH]c2cccc(O)c12	LEDGF integ inh 73.0, MBD2 inh 55.1, UHRF1 binding 94.6, PRMT1 FP inh 31.6 | UHRF1 ctr MBD2 40.2 | MBD2 confirm 16.0 | IN multimer act 54.6 | TRFRET interf inactive | IN-LEDGF confirm 39.1
N[C@@H](Cc1ccc(O)c(O)c1)C(=O)O	LEDGF integ inh 89.4, MBD2 inh 34.1, UHRF1 binding 66.8 (no result: RBBP9 inhibitor) | UHRF1 ctr MBD2 96.3 | MBD2 confirm 58.6 | IN multimer act 53.0 | TRFRET interf inactive | IN-LEDGF confirm 93.3
COc1ccc2nc(-c3ccco3)c(-c3ccco3)nc2c1	LEDGF integ inh 64.5, MBD2 inh 20.1, UHRF1 binding 77.5, PRMT1 FP inh 63.1 | UHRF1 ctr MBD2 24.6 | MBD2 confirm inactive | IN multimer act inactive | TRFRET interf inactive | IN-LEDGF confirm 49.7
COC(=O)Cc1nnn2c1[C@@H](C)[C@@H](c1ccccc1Br)O[C@@H](C)C2	none (no result: ABHD5-PLIN5 inh, RBBP9 inhibitor)
C=CCn1c(Cc2cccs2)nnc1SCC(=O)Nc1cccc2ccccc12	none (no result: ABHD5-PLIN5 inh, RBBP9 inhibitor)
CCC(CC)C(=O)N(C)c1c(C)nc2c(OCc3ccccc3C)cccn12	none (no result: RBBP9 inhibitor)
COC(=O)C1=C(C)N(Cc2ccccc2C(F)(F)F)C(=NCc2ccc(OC)cc2)NC1c1ccccc1C(F)(F)F (stereo not drawn)	none (no result: ABHD5-PLIN5 inh, RBBP9 inhibitor)
Cc1c(NC(=O)C2CCCN(S(=O)(=O)c3cccc4ccccc34)C2)c(=O)n(-c2ccccc2)n1C (stereo not drawn)	none (no result: ABHD5-PLIN5 inh, RBBP9 inhibitor)
Cc1c(O)cc2c(c1O)C(=O)CC(c1ccc(O)cc1)O2 (stereo not drawn)	LEDGF integ inh 21.8, MBD2 inh 15.1, UHRF1 binding 28.7 | UHRF1 ctr MBD2 inactive | MBD2 confirm inactive | IN multimer act 36.8 | TRFRET interf inactive | IN-LEDGF confirm 39.2
CC(=O)N1CCc2c1cccc2S(=O)(=O)NC(CC(C)C)C(=O)Nc1ccccc1C (stereo not drawn)	none (no result: ABHD5-PLIN5 inh, RBBP9 inhibitor)

Assay outcomes (PubChem)
